In ChEMBL document CHEMBL1144722 (J Nat Prod, 2008):
The source made the active and inactive calls. The rule behind the calls is not given here.

Tests used:
Type in all cases: functional, cell-based
[1] = (§1) Antiproliferative activity against mouse +SA mammary epithelial cells after 4 days by MTT assay; conditions: Epithelial cell, 96 h
Method in brief: (§2)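 Highly malignant +SA mouse mammary epithelial cells kept in serum-free medium with 10 ng/mL EGF and 10 µg/mL insulin as mitogens. Seeded at 5 × 10⁴ cells/well, 6 wells/group, and fed medium containing compound at 0.01–1000 µM, compared with vehicle controls. After 4 days of culture, viable cell number was read by MTT colorimetric assay.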

[2] = system: Epithelial cell; assay: Antiproliferative activity against mouse +SA mammary epithelial cells at 15 to 40 uM after 4 days by MTT assay; method in brief: as §2
[3] = system: Epithelial cell; assay: as §1; method in brief: as §2

Row | SMILES | IC50 [1] [µM] | Activity [2] | Activity [3]
1 | CC(=O)O[C@H]1/C=C(\C)CC/C=C(\C)[C@@H](O)C[C@@H](C(C)C)/C=C/[C@@](C)(O)C1 | 20 | Active | –
2 | C/C1=C/C(=O)C[C@](C)(O)/C=C/[C@H](C(C)C)CC/C(C)=C/CC1 | – | Active | –
3 | CC(C)=CCC/C(C)=C/CC/C(C)=C/CC[C@]1(C)CCc2cc(O)cc(C)c2O1 [DELTA-TOCOTRIENOL] | 7 | – | –
4 | CC(=O)O[C@H]1/C=C(\C)CC[C@H](O)[C@@](C)(SC#N)CC[C@@H](C(C)C)/C=C/[C@@](C)(O)C1 | – | – | inactive
5 | CCNC(=O)O[C@H]1/C=C(\C)CC/C=C(\C)CC[C@@H](C(C)C)/C=C/[C@@](C)(O)C1 | – | – | inactive
6 | CC(=O)O[C@H]1/C=C(\C)CC/C=C(\C)CC[C@@H](C(C)C)/C=C/[C@@](C)(O)C1 | – | – | Active
7 | CC(=O)O[C@H]1/C=C(\C)CC[C@@H]2OC(=N)S[C@@]2(C)CC[C@@H](C(C)C)/C=C/[C@@](C)(O)C1 | – | – | inactive
8 | CC(=O)/C=C/C(CC/C(C)=C/CC/C(C)=C/C(C)=O)C(C)C (stereo not given) [SECOCEMBRANOID] | 15 | Active | –
9 | C/C1=C\[C@H](OC(=O)NCCCl)C[C@](C)(O)/C=C/[C@H](C(C)C)CC/C(C)=C/CC1 | – | – | inactive
10 | CC(=O)O[C@H]1/C=C(\C)CC/C=C(\C)[C@H](O)C[C@@H](C(C)C)/C=C/[C@@](C)(O)C1 | 30 | Active | –
11 | C/C1=C\[C@H](OC(=O)NCc2ccccc2)C[C@](C)(O)/C=C/[C@H](C(C)C)CC/C(C)=C/CC1 | – | – | inactive
12 | C/C1=C\C(=O)C[C@](C)(O)/C=C/[C@H](C(C)C)CC/C(C)=C/CC1 | – | inactive | –
